In brackets after ≈: the same amount, converted by molar mass.
Legend:
Cryptococcus neoformans = experiment: Antifungal activity against Cryptococcus neoformans CGMCC 2.3161 assessed as inhibition of visible microbial growth by NCCLS protocol based method; type: functional
Outline: (§1)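 Compounds dissolved in DMSO and serially diluted into growth medium. MIC was read as the lowest concentration that inhibited visible fungal growth.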

[1] = biological target: T1, Lanosterol 14-alpha demethylase (Candida albicans (strain SC5314 / ATCC MYA-2876) (Yeast), UniProt P10613); experiment: Inhibition of CYP51 in Candida albicans ATCC SC5314 assessed as obtusifoliol level at 0.5 ug/ml incubated for 16 hrs by GC/MS analysis (reference value: 0%); parameters: scale not given: the % may be the effect or the level left; conditions: candida albicans sc5314, 16 h
T1 sequence (P10613 whole entry): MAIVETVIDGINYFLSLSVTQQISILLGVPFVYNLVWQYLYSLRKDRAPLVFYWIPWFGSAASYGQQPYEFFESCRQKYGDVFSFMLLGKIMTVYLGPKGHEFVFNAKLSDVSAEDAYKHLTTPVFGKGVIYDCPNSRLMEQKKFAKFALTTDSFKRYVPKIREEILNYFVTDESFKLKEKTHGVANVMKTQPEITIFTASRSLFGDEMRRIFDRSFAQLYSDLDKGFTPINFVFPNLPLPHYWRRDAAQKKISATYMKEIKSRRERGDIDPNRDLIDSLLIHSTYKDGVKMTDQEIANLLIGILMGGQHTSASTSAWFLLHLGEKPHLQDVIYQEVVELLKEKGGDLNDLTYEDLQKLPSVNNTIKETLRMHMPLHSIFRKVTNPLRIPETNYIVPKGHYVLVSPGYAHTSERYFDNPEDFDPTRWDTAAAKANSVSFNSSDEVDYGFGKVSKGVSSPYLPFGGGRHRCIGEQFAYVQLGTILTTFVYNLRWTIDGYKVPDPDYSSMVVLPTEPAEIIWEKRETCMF

Candida albicans [2] = experiment: Antifungal activity against Candida albicans ATCC SC5314 assessed as inhibition of visible microbial growth by NCCLS protocol based method; type: functional; outline: as §1
Candida albicans [3] = experiment: Antifungal activity against Candida albicans CPCC 400523 assessed as inhibition of visible microbial growth by NCCLS protocol based method; type: functional
[4] = biological target: T1, Lanosterol 14-alpha demethylase; experiment: Inhibition of CYP51 in Candida albicans ATCC SC5314 assessed as ergosterol level at 2 ug/ml incubated for 16 hrs by GC/MS analysis (reference value: 100%); parameters: scale not given: the % may be the effect or the level left; conditions: candida albicans sc5314, 16 h
[5] = biological target: T1, Lanosterol 14-alpha demethylase; experiment: Inhibition of CYP51 in Candida albicans ATCC SC5314 assessed as ergosterol level at 0.13 ug/ml incubated for 16 hrs by GC/MS analysis (reference value: 100%); parameters: scale not given: the % may be the effect or the level left; conditions: candida albicans sc5314, 16 h
[6] = biological target: T1, Lanosterol 14-alpha demethylase; experiment: Inhibition of CYP51 in Candida albicans ATCC SC5314 assessed as eburicol level at 0.5 ug/ml incubated for 16 hrs by GC/MS analysis (reference value: 0%); parameters: scale not given: the % may be the effect or the level left; conditions: candida albicans sc5314, 16 h
[7] = biological target: T1, Lanosterol 14-alpha demethylase; experiment: Inhibition of CYP51 in Candida albicans ATCC SC5314 assessed as ergosterol level at 8 ug/ml incubated for 16 hrs by GC/MS analysis (reference value: 100%); parameters: scale not given: the % may be the effect or the level left; conditions: candida albicans sc5314, 16 h
[8] = biological target: T1, Lanosterol 14-alpha demethylase; experiment: Inhibition of CYP51 in Candida albicans ATCC SC5314 assessed as lanosterol level at 2 ug/ml incubated for 16 hrs by GC/MS analysis (reference value: 0%); parameters: scale not given: the % may be the effect or the level left; conditions: candida albicans sc5314, 16 h
[9] = biological target: T1, Lanosterol 14-alpha demethylase; experiment: Inhibition of CYP51 in Candida albicans ATCC SC5314 assessed as eburicol level at 8 ug/ml incubated for 16 hrs by GC/MS analysis (reference value: 0%); parameters: scale not given: the % may be the effect or the level left; conditions: candida albicans sc5314, 16 h
[10] = biological target: T1, Lanosterol 14-alpha demethylase; experiment: Inhibition of CYP51 in Candida albicans ATCC SC5314 assessed as obtusifoliol level at 0.13 ug/ml incubated for 16 hrs by GC/MS analysis (reference value: 0%); parameters: scale not given: the % may be the effect or the level left; conditions: candida albicans sc5314, 16 h
[11] = biological target: T1, Lanosterol 14-alpha demethylase; experiment: Inhibition of CYP51 in Candida albicans ATCC SC5314 assessed as eburicol level at 0.13 ug/ml incubated for 16 hrs by GC/MS analysis (reference value: 0%); parameters: scale not given: the % may be the effect or the level left; conditions: candida albicans sc5314, 16 h
[12] = biological target: T1, Lanosterol 14-alpha demethylase; experiment: Inhibition of CYP51 in Candida albicans ATCC SC5314 assessed as eburicol level at 2 ug/ml incubated for 16 hrs by GC/MS analysis (reference value: 0%); parameters: scale not given: the % may be the effect or the level left; conditions: candida albicans sc5314, 16 h
[13] = biological target: T1, Lanosterol 14-alpha demethylase; experiment: Inhibition of CYP51 in Candida albicans ATCC SC5314 assessed as lanosterol level at 8 ug/ml incubated for 16 hrs by GC/MS analysis (reference value: 0%); parameters: scale not given: the % may be the effect or the level left; conditions: candida albicans sc5314, 16 h
Candida albicans [14] = experiment: Antifungal activity against fluconazole-resistant Candida albicans Strain CaR assessed as inhibition of visible microbial growth by NCCLS protocol based method; type: functional
Outline: (§2)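 Broth dilution MIC against clinical fluconazole-resistant C. albicans isolates from AIDS patients. Compounds dissolved in DMSO and serially diluted into growth medium. MIC was taken as the lowest concentration that inhibits visible fungal growth. Fluconazole and itraconazole served as positive controls.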

[15] = biological target: T1, Lanosterol 14-alpha demethylase; experiment: Inhibition of CYP51 in Candida albicans ATCC SC5314 assessed as obtusifoliol level at 8 ug/ml incubated for 16 hrs by GC/MS analysis (reference value: 0%); parameters: scale not given: the % may be the effect or the level left; conditions: candida albicans sc5314, 16 h
[16] = biological target: T1, Lanosterol 14-alpha demethylase; experiment: Inhibition of CYP51 in Candida albicans ATCC SC5314 assessed as ergosterol level at 0.5 ug/ml incubated for 16 hrs by GC/MS analysis (reference value: 100%); parameters: scale not given: the % may be the effect or the level left; conditions: candida albicans sc5314, 16 h
[17] = biological target: T1, Lanosterol 14-alpha demethylase; experiment: Inhibition of CYP51 in Candida albicans ATCC SC5314 assessed as change in sterol components incubated for 16 hrs by GC/MS analysis; conditions: candida albicans sc5314, 16 h
[18] = biological target: T1, Lanosterol 14-alpha demethylase; experiment: Inhibition of CYP51 in Candida albicans ATCC SC5314 assessed as obtusifoliol level at 2 ug/ml incubated for 16 hrs by GC/MS analysis (reference value: 0%); parameters: scale not given: the % may be the effect or the level left; conditions: candida albicans sc5314, 16 h
Aspergillus fumigatus = experiment: Antifungal activity against Aspergillus fumigatus CGMCC 3.7795 assessed as inhibition of visible microbial growth by NCCLS protocol based method; type: functional; outline: as §1
Candida tropicalis = experiment: Antifungal activity against Candida tropicalis CGMCC 2.3739 assessed as inhibition of visible microbial growth by NCCLS protocol based method; type: functional; outline: as §1
[19] = biological target: T1, Lanosterol 14-alpha demethylase; experiment: Inhibition of CYP51 in Candida albicans ATCC SC5314 assessed as lanosterol level at 0.5 ug/ml incubated for 16 hrs by GC/MS analysis (reference value: 0%); parameters: scale not given: the % may be the effect or the level left; conditions: candida albicans sc5314, 16 h
Candida albicans [20] = experiment: Antifungal activity against fluconazole-resistant Candida albicans Strain 17# assessed as inhibition of visible microbial growth by NCCLS protocol based method; type: functional; outline: as §2
[21] = biological target: T1, Lanosterol 14-alpha demethylase; experiment: Inhibition of CYP51 in Candida albicans ATCC SC5314 assessed as lanosterol level at 0.13 ug/ml incubated for 16 hrs by GC/MS analysis (reference value: 0%); parameters: scale not given: the % may be the effect or the level left; conditions: candida albicans sc5314, 16 h
Candida albicans [22] = experiment: Antifungal activity against Candida albicans SC5314; type: functional
[23] = Stability in human plasma assessed as parent compound remaining at 100 uM after 120 mins LC/MS/MS analysis relative to control; type: ADME, cell-free; conditions: read-out: Stability
Outline: (§3)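 Thawed human plasma was cleared at 4000 rpm and spiked from a 100 μM dosing solution to a final 2 μM, in duplicate, at 37 °C. Propantheline served as positive control. Sampling at 0, 10, 30, 60 and 120 min into ACN/MeOH stop solution with tolbutamide and labetalol internal standards. After centrifugation, supernatant was diluted with water and run by LC/MS/MS. % remaining was taken from the analyte/IS peak-area ratio, with no standard curve.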

[24] = Stability in human plasma assessed as parent compound remaining at 100 uM after 60 mins LC/MS/MS analysis relative to control; type: ADME, cell-free; conditions: read-out: Stability; outline: as §3
[25] = Cytotoxicity in human A549 cells assessed as reduction in cell viability at 50 uM/L incubated for 24 hrs by MTT assay relative to control; type: cell-based; conditions: read-out: INH
Outline: (§4)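 A549 cells were seeded at 3000 cells/well and preincubated for 16 h at 37 °C, 5% CO2. Medium was then replaced with fresh medium holding compound (DMSO stock diluted to final 0.08, 0.4, 2.0, 10 or 50 μM/L). Exposure lasted 24 h at 37 °C, 5% CO2, followed by MTT for 4 h and absorbance at 490 nm. Results are given as % inhibition.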

[26] = Cytotoxicity in human A549 cells assessed as reduction in cell viability at 0.40 uM/L incubated for 24 hrs by MTT assay relative to control; type: cell-based; conditions: read-out: INH; outline: as §4
[27] = Cytotoxicity in human A549 cells assessed as reduction in cell viability at 0.08 uM/L incubated for 24 hrs by MTT assay relative to control; type: cell-based; conditions: read-out: INH; outline: as §4
[28] = Cytotoxicity in human A549 cells assessed as reduction in cell viability at 10 uM/L incubated for 24 hrs by MTT assay relative to control; type: cell-based; conditions: read-out: INH; outline: as §4
[29] = Cytotoxicity in human A549 cells assessed as reduction in cell viability at 2 uM/L incubated for 24 hrs by MTT assay relative to control; type: cell-based; conditions: read-out: INH; outline: as §4

Row | SMILES | MIC (Cryptococcus neoformans) [µg/mL] | Activity [1] [%] | MIC (Candida albicans [2]) [µg/mL] | MIC (Candida albicans [3]) [µg/mL] | Activity [4] [%] | Activity [5] [%] | Activity [6] [%] | Activity [7] [%] | Activity [8] [%] | Activity [9] [%] | Activity [10] [%] | Activity [11] [%] | Activity [12] [%] | Activity [13] [%] | MIC (Candida albicans [14]) [µg/mL] | Activity [15] [%] | Activity [16] [%] | Activity [18] [%] | MIC (Aspergillus fumigatus) [µg/mL] | MIC (Candida tropicalis) [µg/mL] | other results
1 | OC(Cn1cncn1)(Cn1cncn1)c1ccc(F)cc1F [FLUCONAZOLE] | 4 | 0 | 0.5 | 1 | 17.2 | 97.7 | 0 | 0 | 28 | 39.9 | 0 | 0 | 37.1 | 22.9 | > 64 | 37.2 | 90.1 | 17.7 | > 64 | 1 | Activity [17]: Dose-dependent effect; Activity [19]: 9.9%; MIC (Candida albicans [20]): > 64 µg/mL; Activity [21]: 2.3%
2 | CC(C)OC(=O)C(Cn1ccnc1)NC(=O)c1ccc(-c2ccccc2)cc1 (stereo not given) | 2 |  | < 0.03 | 0.25 |  |  |  |  |  |  |  |  |  |  |  |  |  |  | > 64 | < 0.06 | MIC (Candida albicans [22]): 0.03 µg/mL (≈ 0.0795 µM)
3 | CC[C@H](C)[C@@H](Cn1ccnc1)NC(=O)c1ccc(-c2ccccc2F)cc1F | 1 | 12.2 | < 0.03 | 0.06 | 6.5 | 98 | 30.8 | 0 | 20 | 44.9 | 0 | 0 | 49.7 | 23.8 | 8 | 31.3 | 36 | 23.8 | 2 | < 0.03 | remaining at 2 h, 100 µM [23]: 92.6%; remaining at 1 h, 100 µM [24]: 114%; cytotoxicity at 24 h, 50 µM [25]: 13.9%; cytotoxicity at 24 h, 0.4 µM [26]: 6.6%; cytotoxicity at 24 h, 0.08 µM [27]: 5.4%; cytotoxicity at 24 h, 10 µM [28]: 8.3%; cytotoxicity at 24 h, 2 µM [29]: 7.3%; Activity [19]: 21%; MIC (Candida albicans [20]): 2 µg/mL; Activity [21]: 2%
